Active and inactive are the calls of the source. The calls are words filed in the database; no cut-off is given here.
Tests used:
[1] = Inhibition of beta-lactamase VIM-2 (unknown origin) expressed in Escherichia coli LZ2310 assessed as potentiation of cefoxitin antibacterial activity by measuring cefoxitin induced diameter of inhibition zone at 320 uM incubated for 18 hrs by disk diffusion method (reference value: 14 mm)
Procedure, shortened: (§1)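 Efflux-deficient E. coli LZ2310 (NorE, MdfA, AcrA knocked out) carrying pLB-II with the cloned MBL gene. Mueller-Hinton, CLSI disk diffusion; antibiotic disks (30 µg cefoxitin for VIM-2, 10 µg ampicillin for VIM-4, 30 µg ceftazidime for NDM-1/IMP-1) loaded with inhibitor in DMSO (≤15 µL). Zone diameter after 18 h, 35 ± 1 °C; DMSO and 220 µg EDTA controls. Triplicate.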

[2] = Inhibition of beta-lactamase IMP-1 (unknown origin) expressed in Escherichia coli BL21(DE3) using imipenem as substrate by measuring substrate hydrolysis by spectrophotometric analysis
Procedure, shortened: (§2)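 Purified enzyme (overproduced in E. coli BL21(DE3), pET-9a; ion-exchange and gel filtration), 1-70 nM final. Reporter substrate 150 μM imipenem, read at 300 nm, 30 °C, 50 mM HEPES pH 7.5. Single-point screen at 100 or 200 μM; Ki from v0/vi vs [I] (0.5–1,000 μM final) assuming competitive inhibition, or Dixon plot. Triplicate.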

[3] = Inhibition of beta-lactamase NDM1 (unknown origin) expressed in Escherichia coli BL21(DE3) using cefotaxime/nitrocefin as substrate by measuring substrate hydrolysis at 100 uM by spectrophotometric analysis
[4] = Inhibition of beta-lactamase VIM-2 (unknown origin) expressed in Escherichia coli XL-1 assessed as potentiation of cefoxitin antibacterial activity by measuring cefoxitin induced diameter of inhibition zone at 320 uM incubated for 18 hrs by disk diffusion method (reference value: 8 mm)
Procedure, shortened: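 Wild-type efflux E. coli XL-1 Blue transformed with pLB-II-VIM-2. Mueller-Hinton disk diffusion per CLSI, 30 µg cefoxitin disks loaded with inhibitor dissolved in DMSO (≤15 µL). Growth-inhibition zone measured after 18 h at 35 ± 1 °C; DMSO negative and 220 µg EDTA positive controls. Triplicate.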

[5] = Inhibition of beta-lactamase VIM2 (unknown origin) expressed in Escherichia coli BL21(DE3) using imipenem as substrate by measuring substrate hydrolysis at 100 uM by spectrophotometric analysis; procedure, shortened: as §2
[6] = Inhibition of beta-lactamase VIM4 (unknown origin) expressed in Escherichia coli BL21(DE3) using imipenem as substrate by measuring substrate hydrolysis at 100 uM by spectrophotometric analysis; procedure, shortened: as §2
[7] = Inhibition of beta-lactamase L1 (unknown origin) expressed in Escherichia coli BL21(DE3) using nitrocefin as substrate by measuring substrate hydrolysis at 100 uM preincubated for 30 mins by spectrophotometric analysis
Procedure, shortened: (§3)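 Enzyme 0.2–0.8 nM in 25 mM HEPES pH 7.5 with 50 μM ZnCl2 final, pre-incubated 30 min at 21 °C with inhibitor (100 μM screen). Nitrocefin 100 μM final, read at 482 nm, 30 °C. Residual activity vs three uninhibited samples; Ki (1–100 μM inhibitor) from Hanes linearization, competitive model. Triplicate.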

[8] = Inhibition of beta-lactamase IMP-1 (unknown origin) expressed in Escherichia coli LZ2310 assessed as potentiation of ceftazidime antibacterial activity by measuring ceftazidime induced diameter of inhibition zone at 320 uM incubated for 18 hrs by disk diffusion method (reference value: 9 mm); procedure, shortened: as §1
[9] = Inhibition of beta-lactamase L1 (unknown origin) expressed in Escherichia coli BL21(DE3) using nitrocefin as substrate by measuring substrate hydrolysis at 200 uM preincubated for 30 mins by spectrophotometric analysis
[10] = Inhibition of beta-lactamase VIM4 (unknown origin) expressed in Escherichia coli BL21(DE3) using imipenem as substrate by measuring substrate hydrolysis at 200 uM by spectrophotometric analysis; procedure, shortened: as §2
[11] = Inhibition of beta-lactamase VIM2 (unknown origin) expressed in Escherichia coli BL21(DE3) using imipenem as substrate by measuring substrate hydrolysis at 200 uM by spectrophotometric analysis; procedure, shortened: as §2
[12] = Inhibition of beta-lactamase IMP-1 (unknown origin) expressed in Escherichia coli BL21(DE3) using imipenem as substrate by measuring substrate hydrolysis at 200 uM by spectrophotometric analysis; procedure, shortened: as §2
[13] = Inhibition of beta-lactamase NDM1 (unknown origin) expressed in Escherichia coli BL21(DE3) using cefotaxime/nitrocefin as substrate by measuring substrate hydrolysis at 200 uM by spectrophotometric analysis
[14] = Inhibition of beta-lactamase IMP-1 (unknown origin) expressed in Escherichia coli LZ2310 assessed as potentiation of ceftazidime antibacterial activity by measuring ceftazidime induced diameter of inhibition zone at 80 uM incubated for 18 hrs by disk diffusion method (reference value: 9 mm); procedure, shortened: as §1
[15] = Inhibition of beta-lactamase CphA (unknown origin) expressed in Escherichia coli BL21(DE3) using imipenem as substrate by measuring substrate hydrolysis by spectrophotometric analysis
Procedure, shortened: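 Enzyme 0.2–0.8 nM in 15 mM cacodylate pH 6.5, no added zinc, pre-incubated 30 min at 21 °C with inhibitor (100 μM screen). Imipenem substrate added from 10 mM stock; hydrolysis at 300 nm, 30 °C. Residual activity vs three uninhibited samples; Ki (1–100 μM inhibitor) by Hanes linearization, competitive model. Triplicate.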

[16] = Inhibition of beta-lactamase IMP-1 (unknown origin) expressed in Escherichia coli LZ2310 assessed as potentiation of ceftazidime antibacterial activity by measuring ceftazidime induced diameter of inhibition zone at 40 uM incubated for 18 hrs by disk diffusion method (reference value: 9 mm); procedure, shortened: as §1
[17] = Binding affinity to beta-lactamase VIM-2 expressed in Escherichia coli BL21(DE3) assessed as association constant at 25 degC by isothermal titration calorimetry
Procedure, shortened: (§4)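 VIM-2 (19 μM) in 10 mM HEPES-NaOH, 0.15 M NaCl, 50 μM ZnSO4, pH 7.5, DMSO matched to ligand (1-2% final). One 0.5 μl then 19 × 2 μl injections of compound (200-400 μM), 150 s apart, 25 °C. Buffer dilution heats subtracted; nonlinear least-squares fit for n, Ka, ΔH; compound concentration adjusted in fitting so n ≈ 1.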

[18] = Binding affinity to beta-lactamase VIM-2 expressed in Escherichia coli BL21(DE3) assessed as dissociation constant at 25 degC by isothermal titration calorimetry; procedure, shortened: as §4
[19] = Binding affinity to beta-lactamase VIM-2 expressed in Escherichia coli BL21(DE3) assessed as change in entropy at 25 degC by isothermal titration calorimetry; procedure, shortened: as §4
[20] = Binding affinity to beta-lactamase VIM-2 expressed in Escherichia coli BL21(DE3) assessed as Gibbs free energy at 25 degC by isothermal titration calorimetry; procedure, shortened: as §4
[21] = Binding affinity to beta-lactamase VIM-2 expressed in Escherichia coli BL21(DE3) assessed as change in enthalpy at 25 degC by isothermal titration calorimetry; procedure, shortened: as §4
[22] = Inhibition of beta-lactamase NDM1 (unknown origin) expressed in Escherichia coli BL21(DE3) using cefotaxime/nitrocefin as substrate by measuring substrate hydrolysis by spectrophotometric analysis
Procedure, shortened: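 His-tagged enzyme from E. coli BL21(DE3) pET-15b, affinity-purified, 1-70 nM final. Reporter substrate 120 μM cefotaxime (260 nm) or 100 μM nitrocefin (482 nm), 30 °C, 50 mM HEPES pH 7.5. Inhibitor 0.5–1,000 μM final; competitive Ki from v0/vi vs [I] slope or Dixon plot. Triplicate.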

[23] = Inhibition of beta-lactamase VIM2 (unknown origin) expressed in Escherichia coli BL21(DE3) using imipenem as substrate by measuring substrate hydrolysis by spectrophotometric analysis; procedure, shortened: as §2
[24] = Inhibition of beta-lactamase VIM4 (unknown origin) expressed in Escherichia coli BL21(DE3) using imipenem as substrate by measuring substrate hydrolysis by spectrophotometric analysis; procedure, shortened: as §2
[25] = Inhibition of beta-lactamase L1 (unknown origin) expressed in Escherichia coli BL21(DE3) using nitrocefin as substrate by measuring substrate hydrolysis preincubated for 30 mins by spectrophotometric analysis; procedure, shortened: as §3

| Compound | inhibition zone (IZ) [1] [mm] | Ki [2] [µM] | inhibition [3] | inhibition zone (IZ) [4] [mm] | inhibition [5] | inhibition [6] | inhibition [7] | inhibition zone (IZ) [8] [mm] | inhibition [9] | inhibition [10] | inhibition [11] | inhibition [13] | inhibition zone (IZ) [14] [mm] | Ki [15] [µM] | other results |
| --- | --- | --- | --- | --- | --- | --- | --- | --- | --- | --- | --- | --- | --- | --- | --- |
| S=c1[nH]nc(-c2ccc(-c3ccccc3)cc2)n1/N=C/c1ccc(OCc2ccccc2)cc1 | 16 | 11.4 | 64% | 10 | inactive | inactive | inactive | 11 | inactive | inactive | inactive | – | – | – | – |
| S=c1[nH]nc(-c2cc3ccccc3[nH]2)n1/N=C/c1ccc(OCc2ccccc2)cc1 | – | – | inactive | – | inactive | inactive | inactive | – | inactive | inactive | inactive | inactive | 9 | – | inhibition [12]: 60% |
| Cc1ccccc1-c1n[nH]c(=S)n1/N=C/c1cc([N+](=O)[O-])ccc1O | – | 11 | inactive | – | inactive | 44% | 61% | – | – | – | inactive | inactive | 13 | 3 | inhibition zone (IZ) [16]: 9 mm |
| O=C(O)c1ccccc1/C=N/n1c(-c2cccc(-c3ccccc3)c2)n[nH]c1=S | 15 | 17.7 | – | 9 | – | – | – | 9 | – | – | – | – | – | 4 | Ka [17]: 1.5 10^7/M; Kd [18]: 0.068 µM; -TdeltaS [19]: 2.6 kcal/mol; deltaG [20]: -9.8 kcal/mol; deltaH [21]: -7.2 kcal/mol; Ki [22]: 4.2 µM; Ki [23]: 0.2 µM; Ki [24]: 0.04 µM; Ki [25]: 0.6 µM |

From ChEMBL document CHEMBL4706580, “4-Amino-1,2,4-triazole-3-thione-derived Schiff bases as metallo-β-lactamase inhibitors” (Eur J Med Chem, 2020)
